Measured values taken from ChEMBL document CHEMBL1121654, “New antiarrhythmic agents. 6. Quantitative structure-activity relationships of aminoxylidides” (J Med Chem, 1981).

How the values were obtained:
[1] = Dissociation constant (pKa); format: physicochemical
Mus musculus [2] = species: Mus musculus; experiment: Compound was evaluated for protection against tachycardia in mice; format: functional
Summary of the method: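 Mice given test agent, then chloroform-induced tachycardia (modified Lawson method); efficacy scored as percentage of mice protected at each dose. Doses stepped ≥0.15 log unit up/down to give low, medium and high protection incidence; ED50 (mmol/kg) by Berkson logit chi-square method.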

[3] = Therapeutic index is the ratio of ED50 (ataxia) to ED50 (protection) in mice; settings: mouse; read-out: TI
[4] = Compound was evaluated for -Log [fraction ionized x ED50 (protection)]; format: ADME
Mus musculus [5] = species: Mus musculus; experiment: Compound was evaluated for ataxia in mice; format: functional
[6] = Partition coefficient (logP); format: physicochemical; settings: octanol/water
Summary of the method: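 1-Octanol/water partition by titration: 10–40 mL aqueous test compound (1 mM) with 4–25 mL 1-octanol, stirred vigorously, titrated with 0.1 N NaOH; apparent pKa′ calculated, from which partition coefficient obtained.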

Row | SMILES | pKa [1] | ED50 (Mus musculus [2]) [µmol/kg] | selectivity ratio [3] | p[BH+50] [4] | ED50 (Mus musculus [5]) [µmol/kg] | logP [6]
1 | Cc1cccc(C)c1NC(=O)CN [GLYCINEXYLIDIDE] | 7.42 | 840 | 0.7 | 0.37 | 620 | 0.45
2 | Cc1cccc(C)c1NC(=O)CCCN | 9.35 | 800 | 4.1 | 0.1 | 3250 | 0.71
3 | Cc1cccc(C)c1NC(=O)CCN | 8.75 | 720 | 3.2 | 0.16 | 2300 | 0.62
4 | CCN(CC)C(C)CCC(=O)Nc1c(C)cccc1C (configuration not stated) | 9.87 | 210 | 5.5 | 0.68 | 1150 | 2.66
5 | Cc1cccc(C)c1NC(=O)C(C)N (configuration not stated) [TOCAINIDE] | 7.54 | 550 | 1.4 | 0.5 | 760 | 0.76
6 | Cc1cccc(C)c1NC(=O)C(C)N(C)C (configuration not stated) | 7.33 | 250 | 0.8 | 0.94 | 200 | 1.53
7 | CCN(CC)CCCCCCC(=O)Nc1c(C)cccc1C | 10.2 | 40 | 21 | 1.4 | 830 | 3.48
8 | CCN(CC)C(C)C(=O)Nc1c(C)cccc1C (configuration not stated) | 7.93 | 170 | 0.8 | 0.88 | 130 | 2.73
9 | CCN(CC)CCCCC(=O)Nc1c(C)cccc1C | 9.96 | 120 | 5.5 | 0.92 | 660 | 2.42
10 | CCN(CC)C(C)CC(=O)Nc1c(C)cccc1C (configuration not stated) | 9.03 | 50 | 1.8 | 1.31 | 90 | 2.63
11 | CCN(CC)C(C)CCCC(=O)Nc1c(C)cccc1C (configuration not stated) | 10.1 | 100 | 7.9 | 1 | 790 | 2.64
12 | Cc1cccc(C)c1NC(=O)CCCCCN | 10.1 | 270 | 7.7 | 0.57 | 2070 | 1.29
13 | CCN(CC)CCC(=O)Nc1c(C)cccc1C | 8.83 | 130 | 1.6 | 0.9 | 210 | 2.21
14 | Cc1cccc(C)c1NC(=O)CCC(C)N (configuration not stated) | 9.36 | 360 | 7.4 | 0.45 | 2660 | 1.08
15 | CCN(CC)CC(=O)Nc1c(C)cccc1C [LIDOCAINE] |  | 210 |  | 0.88 | 180 | 
16 | CCN(CC)CCCC(=O)Nc1c(C)cccc1C | 9.52 | 140 | 5.4 | 0.86 | 760 | 2.06
17 | Cc1cccc(C)c1NC(=O)CCCC(C)N (configuration not stated) | 9.79 | 190 | 6.2 | 0.72 | 1170 | 1.41
18 | Cc1cccc(C)c1NC(=O)CCCCN | 9.81 | 310 | 5.8 | 0.51 | 1810 | 1.02
19 | Cc1cccc(C)c1NC(=O)CC(C)N (configuration not stated) | 8.71 | 250 | 6.6 | 0.62 | 1640 | 0.84
20 | CCN(CC)CCCCCC(=O)Nc1c(C)cccc1C | 10.2 | 130 | 5.2 | 0.89 | 670 | 2.95
